The values that follow come from paper PMC6460348 (ChemistryOpen, 2019).

For the experiment, the target named is wild type XIAP‐BIR1 (Homo sapiens, UniProt P98170). The experiment can be described thus: MicroScale Thermophoresis. Format: binding. An outline of the steps:
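Human XIAP-BIR1 domain (wild type, or R62S, D71A, R82S or V86E point mutant made by site-directed mutagenesis), expressed from pET28b and purified. Lysines were covalently dye-labelled, and protein was held at 100 nM. Test compound was added as a two-fold series, final 30 nM–1.0 mM or 300 nM–10 mM. Assay at 24 °C in 50 mM Tris-HCl pH 8, 200 mM NaCl, 10 % glycerol, 10 mM DTT, 0.05 % Tween20, with 20 % LED and medium MST power. Kd was fitted from unbound/bound response values.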

Chain of wild type XIAP‐BIR1 (P98170 10-99 limits assumed): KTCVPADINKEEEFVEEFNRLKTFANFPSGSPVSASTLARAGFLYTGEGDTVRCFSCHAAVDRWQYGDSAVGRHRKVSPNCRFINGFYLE

In turn, `Cc1ccc(C(=O)Nc2ccc(S(=O)(=O)O)c3cc(S(=O)(=O)O)cc(S(=O)(=O)O)c23)cc1NC(=O)c1cccc(NC(=O)Nc2cccc(C(=O)Nc3cc(C(=O)Nc4ccc(S(=O)(=O)O)c5cc(S(=O)(=O)O)cc(S(=O)(=O)O)c45)ccc3C)c2)c1` [Suramin] registered a Kd of 612 ± 109 µM.
